NPY Y2 blocker: blocks the human neuropeptide Y Y2 receptor; hit rate 0.99% among 140,000; NPY-Y2 expressing cells, antagonist mode; inhibition, % at 2.7 µM; P49146; in the data active = inhibition above about 17%;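 note: 0% = vehicle with agonist challenge and 100% = reference antagonist with challenge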
Target sequence (P49146 whole entry, looked up): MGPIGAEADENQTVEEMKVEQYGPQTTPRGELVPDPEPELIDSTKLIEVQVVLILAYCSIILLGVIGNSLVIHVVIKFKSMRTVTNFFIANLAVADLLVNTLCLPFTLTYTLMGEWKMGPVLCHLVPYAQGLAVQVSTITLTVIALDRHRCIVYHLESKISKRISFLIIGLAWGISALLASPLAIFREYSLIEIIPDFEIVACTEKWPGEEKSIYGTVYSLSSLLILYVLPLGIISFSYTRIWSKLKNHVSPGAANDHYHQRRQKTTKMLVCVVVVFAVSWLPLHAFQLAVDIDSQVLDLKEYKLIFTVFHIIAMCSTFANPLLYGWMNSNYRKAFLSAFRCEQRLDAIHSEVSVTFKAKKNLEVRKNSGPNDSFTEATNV
S1P4 agonist: activates the human S1P4 receptor; O95977; S1P4-expressing cell line, agonist reporter assay; activation, % at 4.98 µM; hit rate 0.35% among 220,000; in the data active = activation above about 11%;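 note: 0% = DMSO vehicle and 100% = reference agonist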
Target sequence (O95977 whole entry, looked up): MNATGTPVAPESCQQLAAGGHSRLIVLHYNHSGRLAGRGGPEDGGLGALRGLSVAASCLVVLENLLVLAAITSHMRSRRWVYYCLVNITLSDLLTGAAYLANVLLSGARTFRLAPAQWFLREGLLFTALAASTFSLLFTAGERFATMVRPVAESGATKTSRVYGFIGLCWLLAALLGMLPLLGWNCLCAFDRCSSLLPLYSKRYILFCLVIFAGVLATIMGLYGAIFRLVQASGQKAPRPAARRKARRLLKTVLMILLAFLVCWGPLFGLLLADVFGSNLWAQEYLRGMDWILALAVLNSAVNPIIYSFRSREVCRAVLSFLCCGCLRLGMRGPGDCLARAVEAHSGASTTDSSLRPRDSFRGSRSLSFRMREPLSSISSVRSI
NPY-Y1 PAM-ag: potentiates or activates human NPY-Y1 receptor | activation, % at 3.6 µM | P25929 | hit rate 0.37% among 220,000 | NPY-Y1 expressing cells, potentiator/agonist activation; in the data active = activation above about 33%, passing the limit was not always enough;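 note: cells stimulated with NPY at EC10 then isoproterenol at EC100; 0% = low agonist plus stimulus and 100% = saturating agonist plus stimulus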
NPY-Y1 antag: blocks the human neuropeptide Y Y1 receptor; hit rate 1% among 200,000; inhibition, % at 3.6 µM; HEK293-CNG Y1 cells, membrane potential fluorescence; NPY at EC95, then isoproterenol; AID 1040;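 active = inhibition above the campaign mean inhibition of all tested compounds plus 3 SD, cut at about 20% in these data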;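 note: 0% = DMSO wells given NPY plus isoproterenol and 100% = isoproterenol alone without NPY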
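Assay system: HEK293 Y1/CNG channel cell line; Doses: single compound dose of 3.6 µM, 0.4% DMSO; Timing: dye 3 h, compound 60 min room temperature, stimulation 45 min; Technique: Membrane-potential fluorescent dye readout; Measure: % inhibition of NPY effect.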
S1P4 antag: antagonists of human S1P4 receptor | hit rate 0.26% among 220,000 | S1P4-expressing cells, antagonist mode, reporter read-out | O95977 | AID 1510 | inhibition, % at 4.98 µM; in the data active = inhibition above about 29%;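 note: 0% = wells stimulated with agonist and 100% = vehicle wells without agonist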
NPY2 pot ag: human NPY-Y2 potentiation or agonism, primary screen | AID 1359 | hit rate 0.45% among 220,000 | P49146 | activation, % at 3.6 µM | cells expressing NPY-Y2, potentiator/agonist read-out; in the data active = activation above about 27%;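 note: cells stimulated with NPY near EC25 plus isoproterenol at EC100; 0% = vehicle plus submaximal agonist and 100% = vehicle plus saturating agonist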
NPY-Y2 pot conf: human NPY-Y2 potentiation or agonism, confirmation. cell-based NPY-Y2 potentiator/agonist assay. shares compounds with NPY2 pot ag. hit rate 20% among 450. activation, % at 3.6 µM; in the data active = activation above about 33%
NPY-Y1 potentiator: NPY-Y1 potentiation or agonism as NPY-Y2 counter-screen; hit rate 20% among 450; shares compounds with NPY2 pot ag; Y1 HEK293-CNG cells, membrane potential fluorescence; activation, % at 3.6 µM; in the data active = activation above about 45%;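 note: cells stimulated with submaximal NPY then isoproterenol with phosphodiesterase inhibitor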
NPY-Y1 ag 2: human NPY-Y1 agonism as NPY-Y2 potentiator counter-screen; activation, % at 3.6 µM; AID 1702; hit rate 37% among 450; shares compounds with NPY2 pot ag; HEK293 Y1-CNGC, membrane potential fluorescence;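 active = activation above the mean of DMSO-only control wells plus 3 SD, cut at about 18% in these data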;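 note: cells stimulated with 1 µM isoproterenol plus the PDE inhibitor Ro 20-1724; 0% = isoproterenol with DMSO and no NPY and 100% = 40 nM NPY; Y1 agonists lower the membrane potential dye signal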
CNGC inh: counter-screen for NPY-Y2 potentiators: inhibitors of CNG channel activity; shares compounds with NPY2 pot ag; HEK293-CNG parental, isoproterenol cAMP, membrane potential fluorescence; inhibition, % at 3.6 µM; hit rate 32% among 450;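 active = inhibition above the control-well mean plus 3 SD of those wells, cut at about 22% in these data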;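 note: 0% = DMSO with isoproterenol and 100% = DMSO without isoproterenol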
Y2 agonist ctr: counter-screen for NPY-Y2 potentiators: agonists of human NPY-Y2; AID 1710; activation, % at 3.6 µM; shares compounds with NPY2 pot ag; hit rate 56% among 450; HEK293 Y2/CNGC cells, membrane potential fluorescence, agonist mode;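 active = activation above the mean of solvent-only control wells plus 3 SD, cut at about 10% in these data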;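 note: cells stimulated by isoproterenol with no NPY added so direct agonism is tested; 0% = DMSO with isoproterenol alone and 100% = NPY at EC100 plus isoproterenol; agonism lowers probe fluorescence through less cAMP and CNG channel opening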
The depositor's hits bear a star; / = no result given. In the library only some 2.4% were active in any assay of this set; here they are far more common.

SMILES	NPY Y2 blocker	S1P4 agonist	NPY-Y1 PAM-ag	NPY-Y1 antag	S1P4 antag	NPY2 pot ag	NPY-Y2 pot conf	NPY-Y1 potentiator	NPY-Y1 ag 2	CNGC inh	Y2 agonist ctr
Oc1c(C2=NCCNC(C(F)(F)F)=C2)ccc2ccccc12	/	-0.3	35.0	-11.6	-9.4	30.9*	36.0*	49.7*	38.5*	32.3*	42.2*
O=[N+]([O-])c1cccc2c(N3CCOCC3)ccnc12	/	0.1	4.5	-0.3	10.9	40.3*	1.6	5.7	5.0	3.8	12.7*
CCCC(=O)c1ccc(N2CCN(C(=O)c3ccccc3)CC2)c(F)c1	-0.7	2.0	21.5	-9.3	-10.3	16.1	/	/	/	/	/
COc1ccc(S(N)(=O)=O)cc1C(=O)NCCCN1CCN(c2ccccc2OC)CC1	1.6	0.8	13.3	-1.5	-10.9	76.3*	-7.2	3.5	-16.9	-6.4	-1.2
OCCOCCNc1ncnc2c1cnn2-c1ccccc1	1.1	-2.1	6.9	3.6	3.1	3.2	/	/	/	/	/
C#CCSc1nc(N)c2c(n1)OC(N)=C(C#N)C2c1cccnc1 (configuration not stated)	/	1.0	3.9	-3.8	-11.2	58.1*	21.1	24.9	16.2	-3.7	6.4
COc1ccc(CCNC(=O)c2cnn(-c3ccc(C)c(C)c3)c2NC(=O)c2ccco2)cc1OC	-1.2	2.9	-9.4	-1.9	-17.6	-8.0	/	/	/	/	/
Cc1sc2ncnc(OCC(=O)NC(C)C)c2c1C	-0.5	0.3	8.6	9.3	-3.9	-17.2	/	/	/	/	/
O=C(OCCN1C(=O)c2ccccc2C1=O)c1cc(=O)[nH]c2ccccc12	1.2	2.0	-8.4	6.1	-13.1	-11.1	/	/	/	/	/
O=C(O)CC1(CC(=O)Nc2ccccc2N2CCOCC2)CCCC1	/	-1.6	23.6	/	4.8	59.1*	-3.7	-7.6	-4.1	-5.0	-4.8
CN(Cc1nccn1C)C(=O)c1cc(COc2ccc3ncccc3c2)on1	/	0.8	19.7	-1.2	-12.5	5.5	/	/	/	/	/
Oc1ccc(Cl)cc1-c1cc(-c2ccco2)[nH]n1	-6.4	-1.2	41.1	-7.3	-10.7	28.7*	26.2	37.5	32.6*	23.6*	31.5*
Cc1ccc(S(=O)(=O)N(C)CC(=O)Nc2nc3ccccc3s2)cc1	3.1	-0.7	-25.8	-3.2	-4.0	11.6	/	/	/	/	/
CCOC(=O)c1nc(Nc2ccc(Nc3ccccc3)cc2)c2ccccc2n1	/	1.0	13.5	-7.5	7.7	32.8*	35.1*	36.5	9.6	18.9	32.8*
CN(CCO)c1nc(N)c2c(N)nc3c(c2c1C#N)CC(=O)N3Cc1cccs1	/	0.6	27.9	-1.4	-11.7	40.2*	-1.1	-3.9	-14.2	-10.2	-10.2
COc1ccc(NC(=O)NCCCN2CCCC2=O)c(OC)c1	1.8	-0.3	7.0	2.7	-3.0	-3.8	/	/	/	/	/
COc1ccc(-n2c3c(cc(C(=O)Nc4cccc(C)n4)c2=O)C(=O)CC(C)(C)C3)cc1	/	1.4	5.2	3.0	-13.4	-4.7	/	/	/	/	/
O=C(O)C1CC=CCC1C(=O)N1CCN(c2nc(-c3ccccc3)c3ccccc3n2)CC1 (configuration not stated)	7.3	6.4	43.4	14.3	4.4	36.6*	16.5	2.1	17.9*	-5.7	14.3*
COC(=O)c1cc(-c2ccccc2)on1	2.7	-1.3	-15.7	2.2	-16.4	-13.0	/	/	/	/	/
Oc1ccc(/C=N/Nc2cc(N3CCOCC3)nc(N3CCOCC3)n2)cc1O	0.4	-0.8	1.0	-8.1	6.5	-5.7	/	/	/	/	/
O=C(Nc1nc(-c2ccccc2)cs1)c1ccccc1NS(=O)(=O)c1ccc(F)cc1	0.2	-1.9	6.4	11.5	15.2	46.1*	5.3	-7.7	-6.9	12.4	6.3
CCOC(=O)c1cc(-c2ccc(C#N)cc2)nc2c1c(C)nn2CCC#N	3.0	-1.8	-21.3	2.4	-10.8	3.7	/	/	/	/	/
Cc1ccc(OCCN2C(=O)CSC2=O)cc1	3.6	-1.2	-18.8	0.3	6.2	0.0	/	/	/	/	/
Nc1nc(N2CCCCC2)nc2ccccc12	1.2	-1.1	-5.1	-0.3	-5.0	54.5*	71.5*	79.2*	43.6*	40.1*	71.6*
Cc1ccc(-c2cnn(-c3cccc(C(F)(F)F)c3)c2N)cc1	9.3	1.1	29.5	-2.1	-2.4	35.1*	52.4*	57.5*	43.8*	31.7*	59.9*
SMILES	NPY Y2 blocker	S1P4 agonist	NPY-Y1 PAM-ag	NPY-Y1 antag	S1P4 antag	NPY2 pot ag	NPY-Y2 pot conf	NPY-Y1 potentiator	NPY-Y1 ag 2	CNGC inh	Y2 agonist ctr
CCCc1cc(C(=O)O)c2ccccc2n1	3.4	-2.8	11.9	2.9	9.4	-6.6	/	/	/	/	/
CC(=O)Nc1nc(C)c(C(C)=O)s1	-0.4	-0.2	-7.1	2.2	0.1	-8.3	/	/	/	/	/
CC1Cc2ccccc2N1C(=O)NC1CC(=O)N(c2ccc3c(c2)OCCO3)C1 (configuration not stated)	/	1.0	-7.3	-0.4	1.2	-0.9	/	/	/	/	/
CCOC(=O)c1cnc2c(-c3ccc(F)cc3)cnn2c1C(F)(F)F	/	0.1	-0.3	10.7	4.7	7.6	/	/	/	/	/
CN(Cc1ccccc1)C(=O)COC(=O)c1cc(NS(=O)(=O)c2cccs2)ccc1O	/	0.6	25.3	-6.8	-9.6	35.2*	6.6	-9.9	-14.3	-1.5	-4.4
Cc1cc(Nc2ccccc2)nc(-c2ccccc2O)n1	-4.6	-2.8	1.2	-6.4	-6.9	33.8*	36.6*	42.6	28.7*	26.6*	37.1*
COc1ccc(C)cc1NC(=O)c1ccccc1NS(=O)(=O)c1ccc(Cl)s1	/	0.9	-2.1	7.2	-23.1	57.5*	-6.3	-46.4	-30.4	-23.1	-10.9
CC(C)NC(=O)CN1C(=O)NC(CCc2ccccc2)C1=O (configuration not stated)	-0.8	0.3	10.5	0.9	-17.1	9.9	/	/	/	/	/
CN(C)c1ccc(/C=C(/NC(=O)c2ccccc2)C(=O)N/N=C/c2ccc([N+](=O)[O-])c(O)c2)cc1	-3.3	-1.1	33.8	-12.0	-18.5	33.0*	33.9*	38.4	34.8*	25.8*	27.3*
Cc1ccccc1Nc1c(-c2ccncc2)nc2ccc(Br)cn12	0.3	2.0	30.5	-0.7	-27.3	47.5*	71.4*	76.3*	57.6*	52.9*	69.7*
CCCn1nnc(NC(=O)c2ccc(-c3cccc(Cl)c3)o2)n1	3.0	-1.0	19.7	2.6	-4.7	-18.1	/	/	/	/	/
O=C(c1sc2ccccc2c1Cl)N(Cc1ccco1)C1CCS(=O)(=O)C1 (configuration not stated)	2.9	-1.4	3.5	9.9	-14.0	13.4	/	/	/	/	/
